The source of these data is ChEMBL document CHEMBL4382197, “Discovery of QCA570 as an Exceptionally Potent and Efficacious Proteolysis Targeting Chimera (PROTAC) Degrader of the Bromodomain and Extra-Terminal (BET) Proteins Capable of Inducing Complete and Durable Tumor Regression” (J Med Chem, 2018).

The source made the active and inactive calls. No cut-off for these calls is given here.

Experiment [1] deals with T1, Protein cereblon/Bromodomain-containing protein 2/Cullin-4A (Homo sapiens) (UniProt P25440+Q96SW2+Q13619). The experiment is described as follows: Protac activity at cereblon/cullin 4A/BRD2 in human MV4-11 cells assessed as BRD2 degradation at 30 to 100 pM after 3 hrs by Western blot analysis. It is filed as cell-based. Background: A western blot detects proteins with antibodies after separation by electrophoresis.

Experiment [2] addresses T1, Protein cereblon/Bromodomain-containing protein 2/Cullin-4A (Homo sapiens). The experiment is described as follows: Protac activity at cereblon/cullin 4A/BRD2 in human RS4:11 cells assessed as BRD2 degradation at 0.5 nM after 3 hrs in presence of proteasome inhibitor MG132 by Western blot analysis. It is filed as cell-based. In short, it runs like this:
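RS4;11 cells were pre-treated for 2 h with DMSO, lenalidomide (10 μM), MLN4924 (1 μM) or MG-132 (20 μM). The degrader was then added at 0.5 nM for 3 h. Lysates were immunoblotted for BRD2, BRD3 and BRD4, with GAPDH as loading control.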

In another experiment the test system is MOLM-13. The experiment is described as follows: Induction of apoptosis in human MOLM13 cells after 24 hrs by Annexin V/propidium iodine-double staining-based flow cytometry. It is filed as functional, cell-based. In short, it runs like this:
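Leukemia cells were treated for 24 h or 48 h at the indicated concentrations. They were then collected, washed in cold PBS and stained with Annexin V and propidium iodide. Apoptotic fraction was measured by flow cytometry.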
Background: In flow cytometry, cells or beads pass a laser one at a time.

The next experiment relates to RS4-11. The experiment is described as follows: Induction apoptosis in human RS4:11 cells assessed as caspase-3 activation at 0.3 nM after 24 hrs by Western blot analysis. It is filed as functional, cell-based. The method in brief:
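Cells (1.5–2×10^6/well) were treated for 24 h, washed in cold PBS and lysed in RIPA with protease inhibitors. 20 µg lysate was run on 4–20% or 4–12% gels and transferred to PVDF. Blots were probed for cleaved PARP and cleaved caspase 3, with GAPDH as loading control. Detection by ECL.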

The test system of a further experiment is Mus musculus. The experiment is described as follows: In vivo Protac activity at cereblon/cullin/BET in tumor of human RS4:11 cells xenografted in SCID mouse assessed as reduction in cMyc protein expression at 1 to 5 mg/kg, iv administered as single dose and measured at 1 to 24 hrs post dose by Western blot analysis. It is filed as functional, organism-based. The method in brief: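 SCID mice bearing subcutaneous RS4;11 tumors were given a single intravenous dose of 1 or 5 mg/kg. Tumors were harvested at 1, 6 and 24 h, two mice per time point. Tissue was ground in liquid nitrogen and lysed in CST buffer with protease inhibitors. 20 µg lysate per lane was probed for BRD2, BRD3, BRD4, c-Myc and cleaved PARP, with GAPDH as loading control.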
For orientation: In xenograft studies the graft and the host belong to different species.

T1 sequence (P25440 whole entry, looked up): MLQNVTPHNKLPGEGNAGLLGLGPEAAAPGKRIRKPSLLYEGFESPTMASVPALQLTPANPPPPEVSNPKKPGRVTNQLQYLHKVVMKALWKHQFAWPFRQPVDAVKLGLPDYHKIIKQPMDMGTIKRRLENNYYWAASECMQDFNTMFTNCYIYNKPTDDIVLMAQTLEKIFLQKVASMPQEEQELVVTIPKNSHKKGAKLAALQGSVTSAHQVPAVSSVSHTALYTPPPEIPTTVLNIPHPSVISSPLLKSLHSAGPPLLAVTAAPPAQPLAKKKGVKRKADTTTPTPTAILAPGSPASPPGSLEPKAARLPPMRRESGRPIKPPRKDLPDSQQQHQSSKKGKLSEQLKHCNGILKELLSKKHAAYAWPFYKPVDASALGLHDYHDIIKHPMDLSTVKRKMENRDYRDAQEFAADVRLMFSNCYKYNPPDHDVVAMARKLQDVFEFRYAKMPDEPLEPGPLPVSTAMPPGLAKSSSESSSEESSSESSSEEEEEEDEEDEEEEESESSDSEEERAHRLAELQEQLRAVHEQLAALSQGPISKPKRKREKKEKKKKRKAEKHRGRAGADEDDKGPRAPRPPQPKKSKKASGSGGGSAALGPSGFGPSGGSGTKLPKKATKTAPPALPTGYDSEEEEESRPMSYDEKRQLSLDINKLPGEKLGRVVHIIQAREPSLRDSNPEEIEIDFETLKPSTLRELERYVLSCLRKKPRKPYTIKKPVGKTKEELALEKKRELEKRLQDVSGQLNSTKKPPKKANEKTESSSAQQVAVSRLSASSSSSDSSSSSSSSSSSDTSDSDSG
T1 sequence (Q13619 whole entry, looked up): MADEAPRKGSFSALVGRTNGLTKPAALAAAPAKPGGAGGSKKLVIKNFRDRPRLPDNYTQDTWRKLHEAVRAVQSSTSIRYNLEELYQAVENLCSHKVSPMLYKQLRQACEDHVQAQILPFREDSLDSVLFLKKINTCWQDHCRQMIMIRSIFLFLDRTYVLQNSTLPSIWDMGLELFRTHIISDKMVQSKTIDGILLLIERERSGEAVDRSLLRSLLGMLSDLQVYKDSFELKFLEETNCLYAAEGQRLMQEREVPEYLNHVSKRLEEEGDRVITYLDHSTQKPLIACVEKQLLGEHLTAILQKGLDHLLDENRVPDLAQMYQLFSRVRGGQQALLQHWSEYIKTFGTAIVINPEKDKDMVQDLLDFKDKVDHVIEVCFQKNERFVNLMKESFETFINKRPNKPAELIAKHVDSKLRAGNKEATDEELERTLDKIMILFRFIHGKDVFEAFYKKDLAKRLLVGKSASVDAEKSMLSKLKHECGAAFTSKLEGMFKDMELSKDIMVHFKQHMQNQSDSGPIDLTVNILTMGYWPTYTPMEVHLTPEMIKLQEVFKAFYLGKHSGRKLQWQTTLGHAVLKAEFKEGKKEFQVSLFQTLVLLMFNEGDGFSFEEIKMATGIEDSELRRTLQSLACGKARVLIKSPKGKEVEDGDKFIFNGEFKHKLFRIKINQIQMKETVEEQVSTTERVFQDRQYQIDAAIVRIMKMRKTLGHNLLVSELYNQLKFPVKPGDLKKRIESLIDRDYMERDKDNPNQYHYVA
T1 sequence (Q96SW2 whole entry, looked up): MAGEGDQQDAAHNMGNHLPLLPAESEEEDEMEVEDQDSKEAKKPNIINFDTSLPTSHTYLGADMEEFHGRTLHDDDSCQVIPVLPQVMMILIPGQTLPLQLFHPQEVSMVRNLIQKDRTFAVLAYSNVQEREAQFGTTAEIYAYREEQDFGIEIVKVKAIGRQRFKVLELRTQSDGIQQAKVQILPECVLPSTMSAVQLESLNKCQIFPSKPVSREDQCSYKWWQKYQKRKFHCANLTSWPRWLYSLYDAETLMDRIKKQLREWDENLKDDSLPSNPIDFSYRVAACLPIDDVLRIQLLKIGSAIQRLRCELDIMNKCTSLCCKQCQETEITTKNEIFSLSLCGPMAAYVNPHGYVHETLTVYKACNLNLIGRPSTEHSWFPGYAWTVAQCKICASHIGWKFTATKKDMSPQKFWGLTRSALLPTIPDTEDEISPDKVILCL

With `Cc1nnc2n1Cc1sc(C#Cc3cnn(CCCC#Cc4cccc5c4CN(C4CCC(=O)NC4=O)C5=O)c3)c(Cc3ccccc3)c1OC2` (stereo not given), the result (in experiment [1]; with Mus musculus) was Active. For the same molecule, the outcome (in experiment [2]; with RS4-11) was inactive. Besides, in the experiment on MOLM-13, the Activity result was “Dose-dependent effect”.
